Compounds with a hit are over-represented: about 3.5% of the library has one in this group of screens.
b-catenin transl – modulators of beta-catenin nuclear translocation. AID 1665. nuclear translocation activity, % at 5 µM. HeLa beta-catenin nuclear translocation, immunofluorescence imaging. 0.3% of 190,000 active;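 active = nuclear translocation activity above 50% at 5 µM, with a well cell count of 50 or more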;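 note: per-cell ratio of nuclear to cytoplasmic median beta-catenin stain intensity; plate controls were DMSO negative control for no effect and GSK-3 inhibitor IX positive control for full effect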
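System: HeLa cells, endogenous beta-catenin; compound dosing: 5 µM primary single dose, 0.1% DMSO, 0.02–20 µM confirmation series; incubation: 24 h compound exposure at 37°C, 5% CO2; signal: beta-catenin immunofluorescence imaging with DAPI; evaluation: % activation, nuclear-to-cytoplasmic median beta-catenin signal ratio per cell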
Efa HMGR inh – blocks class II HMG-CoA reductase of Enterococcus faecalis. purified E. faecalis HMGR, NADPH absorbance 340 nm kinetic. 0.41% of 190,000 active. AID 1066. inhibition, % at 10 µM;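 active = inhibition above a set limit, the median over all tested compounds plus 3 SD, cut at about 9.5% in these data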;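 note: enzyme runs in reverse so mevalonate oxidation gives rising NADPH absorbance; 0% = complete reaction with DMSO and 100% = background rate lacking mevalonate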
Yeast life ext – extends the lifespan of yeast; S. cerevisiae growth with nicotinamide, OD615; deaD strain in restrictive glucose medium; inhibition of the nicotinamide effect, % at 10 µM; 0.68% of 130,000 active; AID 775;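 active = inhibition above a set limit, placed 3 SD over the median of all compounds, cut at about 26% in these data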;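 note: 0% = nicotinamide-treated wells and 100% = cells grown without nicotinamide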
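Test system – modified budding yeast, DeaD strain · Compound – single dose 10 µM compound, 0.25% DMSO · Times – culture preincubation 4 h, compound exposure 48 h, both 30 °C · Detection – optical density (absorbance) at 615 nm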
Yeast growth inh – chemicals that inhibit yeast BB579 growth in restrictive medium (lifespan-shortening candidates) | S. cerevisiae BB579 growth, OD615, 48 h | AID 804 | inhibition, % at 10 µM | 0.51% of 140,000 active;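 active = inhibition above a set limit, 3 SD over the mean compound inhibition, cut at about 44% in these data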
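Test system: S. cerevisiae DeaD strain BB579 yeast; Medium: restrictive CSMM-D medium; Compound: one dose, 10 µM compound with 0.25% DMSO; Incubation: 4 h cell preincubation, 48 h compound exposure, 30 °C humidified; Signal: OD at 615 nm; Benchmarks: amphotericin B at 10 µg/mL as positive control.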
RAM inhibit – yeast RAM network inhibition. S. cerevisiae dse1pr::URA3 reporter, 5-FOA growth OD615, 2 d; analog-sensitive cbk1-as2 kinase mutant strain. inhibition, % at 50 µM. 1.8% of 190,000 active. AID 868;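 active = inhibition above a set limit, 3 SD over mean compound inhibition, cut at about 8.4% in these data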;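 note: 0% = DMSO-only wells with no growth and 100% = 10 µM 1-NA-PP1 full growth; inhibition rescues growth on 5-FOA so higher OD means more RAM inhibition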
MT stabilize HCS – microtubule stabilizers in HeLa cells; HeLa tubulin immunostaining HCS, 24 h; share of cells brighter than vehicle mean+2SD; % tubulin-high responders, % at 10 µM; 0.83% of 200,000 active; AID 2205;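 active = plate Z-score above 3 for both tubulin-high and condensed-nucleus cell shares, with cell loss under 80%, at 10 µM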;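 note: anti alpha tubulin signal scored within the nucleus-defined area of each cell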
* = called active by the depositor; . = not tested or not shown.

SMILES	b-catenin transl	Efa HMGR inh	Yeast life ext	Yeast growth inh	RAM inhibit	MT stabilize HCS
NC(=S)N/N=C/c1coc2c(ccc3ccccc32)c1=O	4	-2	12	-29	1	7
O=C(c1ccc(C(=O)N2CCCc3ccccc32)s1)N1CCCc2ccccc21	0	2	-17	84*	0	2
CN1CCN(c2ccccc2NC(=O)c2ccc(-c3ccc(Cl)cc3Cl)o2)CC1	.	-10	-22	-10	3	2
Cc1ccc(NC2=NC3(CCCC3)N=C(N)N2)c(C)c1	-1	-4	.	.	1	25*
Cc1ccc(C)c(NC(=S)N(C)CCO)c1	0	-2	.	.	1	2
COc1cccc2c(SCC(=O)N/N=C/c3ccc(O)c(O)c3)cc(C)nc12	-5	-1	.	.	1	10*
CN(C)C(CNC(=O)c1ccc2c(=O)n(-c3ccccc3F)c(=S)[nH]c2c1)Cc1ccccc1 (stereo not drawn)	2	0	.	.	3	3
COc1ccc(C(=O)CSc2nnc(CC(=O)Nc3ccccc3OC)n2C)cc1	0	0	.	.	-1	2
CCn1c2ccc(C)cc2c2nc3cc(C(=O)O)ccc3nc21	4	0	-15	96*	6	5
COc1ccc(CC(=O)OCc2cc(=O)n3cc(Br)ccc3n2)cc1OC	-1	17*	.	.	1	4
COc1ccc(/C=C/C(=O)C23CC4CC(CC(C4)C2)C3)cc1CN1CCOCC1	5	0	.	.	1	6
CC(C)C(NC(=O)c1ccc(C(C)(C)C)cc1)C(=O)NCC(c1ccccc1)N(C)C (stereo not drawn)	0	.	.	.	.	.
Cc1ccc(C(=O)NNC(=O)CCCN2C(=O)/C(=C/c3ccccc3Cl)SC2=S)cc1	-1	-7	2	-17	10*	7
CSc1nc2ccccc2nc1N(C)S(=O)(=O)c1ccc(C)cc1	0	.	.	.	.	.
Cc1cc(=O)[nH]c(SCc2nc3ccccc3s2)n1	-5	-4	-13	46*	0	3
O=C1/C(=C\c2ccc3ccccc3c2)CCCc2ccccc21	50*	-10	.	-15	11*	30*
Cc1cc(CSc2ccccc2)ccc1NC(=O)c1ccc(Br)cc1	0	-1	6	-9	4	4
COc1ccc(OC)c(Nc2ncnc3c2cnn3-c2cccc(C)c2)c1	1	-2	.	-30	2	35*
Cc1cc(N2C(=O)CC(Cc3ccc(Cl)cc3)C2=O)no1 (stereo not drawn)	-2	-1	-3	-29	2	2
O=C1CCCC2=C1C(c1ccccc1)CC(=O)N2c1ccc(F)cc1F (stereo not drawn)	-2	12*	.	.	1	3
OC(COc1ccc2ccccc2c1Br)Cn1cnc(-c2ccccc2)c1 (stereo not drawn)	0	-3	-14	93*	-2	4
CCOP(=O)(OCC)C(C)(C)NC(=O)Nc1ccc(Cl)c(Cl)c1	2	.	.	.	.	.
Cc1cccc(C(=O)c2cnc3ccccc3c2-c2ccccc2)c1	-3	4	18	-11	9.9*	3
CC(=O)Nc1ccc2nc(NC(=O)COc3ccccc3C)sc2c1	1	-2	.	.	5	4
CSc1nsc2nc(=O)c(/C=C3\C(C)=Nc4ccc(C)cc43)c(N)n12	.	-2	.	.	9.3*	28
SMILES	b-catenin transl	Efa HMGR inh	Yeast life ext	Yeast growth inh	RAM inhibit	MT stabilize HCS
Cc1ccc(-c2cc(C(=O)N/N=C/c3c(C)nn(-c4ccccc4)c3C)n[nH]2)s1	122*	2	-4	-38	1	6
COc1ccc(C2C3=C(CCCC3=O)Nc3nc(SCc4ccc(C(=O)O)cc4)nn32)cc1OC (stereo not drawn)	.	-4	-7	-55	8.8*	4
COc1ccc(CNC(=O)c2csc(Cc3ccc(OC)cc3)n2)cc1	.	-2	-2	-69	3	1
CCc1ccc(/C=N/NC(=O)c2cc(C3CC3)nc3ccccc23)s1	.	-5	-3	-22	2	41*
Cc1ccc(S(=O)(=O)Cc2c(C)noc2C)cc1	0	0	-7	-52	1	2
COc1ccc(-c2ccc(CO)o2)cc1N	-1	9	.	.	1	2
Nc1c(C(=O)Nc2ccccc2)sc2nc(-c3ccco3)ccc12	-2	3	-18	-11	11*	3
COc1ccc(C2=NOC(C(=O)NCc3ccc(F)cc3)C2)cc1 (stereo not drawn)	65*	-2	-11	-32	3	6
CCOc1ccc(/C=N/NC(=O)CSc2n[nH]c(=O)[nH]c2=O)cc1OC	-6	-2	.	.	3	2
O=C(CCc1nnc(CCCc2ccccc2)o1)NCCc1ccccc1	0	15*	.	.	1	3
O=C1/C(=C/c2ccncc2)SC(=S)N1Cc1ccccc1	1	.	.	.	.	.
O=C(CCl)Nc1cn(-c2ccccc2)nc1-c1ccc(F)cc1	0	-3	.	.	2	5
CSc1ncccc1C(=O)OCC(=O)NCc1ccc2c(c1)OCO2	-2	-5	.	.	5	4
Cc1cc(C)nc(NC(=NCCc2c[nH]c3ccccc23)NC(=O)Nc2ccccc2)n1	-2	-1	-2	-55	2	5
Cc1ccc([N+](=O)[O-])cc1NC(=O)c1ccccc1	-1	-2	.	.	1	1
CSc1nc(Oc2ccc3ccccc3c2)c2sccc2n1	86*	3	-17	-80	8	41*
Cc1nc2c(=O)n(C)c(=O)n(C)c2nc1Cl	4	-4	75*	5	1	5
COc1ccc(N2CCc3c(C)nc4c(OC)cc(OC)cc4c32)cc1	0	2	.	.	1	3
NC(=O)COC(=O)c1ccccc1Nc1ccc(SC(F)F)cc1	2	1	-4	9	-1	4
COc1ccc(NS(=O)(=O)c2cc(NC(=O)c3ccc(C)s3)ccc2N2CCOCC2)cc1	1	.	.	.	.	.
CSc1ccc(/C=C/C(=O)c2ccc(NC(=O)C(C)C)cc2)cc1	0	0	-7	-3	10*	4
O=C(Nc1nc(-c2ccccn2)cs1)c1ccc(Cl)s1	.	-8	-13	95*	-1	4
CCOc1ccc(/C=C/[N+](=O)[O-])c2ccccc12	2	-3	-2	56*	0	3
CSc1nc2c(cc1C#N)C(=O)CC(C)(C)C2	0	-6	.	.	0	1
O=C(NCc1csc(-c2ccccc2)n1)c1cc(F)cc2c1OCOC2	-1	.	.	.	.	.
